Results from ChEMBL document CHEMBL1139198, “Aryl sulfonamido indane inhibitors of the Kv1.5 ion channel” (Bioorg Med Chem Lett, 2007).
≈ marks a conversion by molar mass, not a printed value.

Tests used:
[1] = biological target: T1, Potassium voltage-gated channel subfamily A member 5 (Homo sapiens, UniProt P22460); experiment: Inhibition of Kv1.5 channel mediated delayed rectifier potassium current by patch-clamp technique
[2] = Aqueous solubility of the compound; format: physicochemical; details: buffer
Method in brief: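 Crystalline solid; shake-flask method in 50 mM phosphate-buffered saline, pH 6.8; dissolved compound quantified by LC/MS/MS.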

[3] = biological target: T1, Potassium voltage-gated channel subfamily A member 5; experiment: Inhibition of Kv1.5 channel mediated delayed rectifier potassium current at 1 uM by patch-clamp technique
[4] = biological target: hERG (KCNH2) (Homo sapiens, UniProt Q12809); experiment: Inhibition of hERG at 10 uM; format: toxicity
[5] = biological target: SCN5A (sodium channel protein type 5 subunit alpha) (Homo sapiens, UniProt Q14524); experiment: Inhibition of human SCN5A channel at 10 uM
[6] = Oral bioavailability in rat at 20 umol/kg; format: ADME, organism-based; details: in vivo
[7] = Oral bioavailability in dog at 20 umol/kg; format: ADME, organism-based, Canis lupus familiaris; details: in vivo
[8] = Half life in intra arterial infusion dosed rat at 10 umol/kg; format: ADME, organism-based; details: in vivo
[9] = Half life in intra arterial infusion dosed dog at 10 umol/kg; format: ADME, organism-based, Canis lupus familiaris; details: in vivo
[10] = Clearance in rat at 20 umol/kg, po; format: ADME, organism-based; details: in vivo
[11] = Clearance in dog at 20 umol/kg, po; format: ADME, organism-based, Canis lupus familiaris; details: in vivo
[12] = tested on: Rattus norvegicus; experiment: Volume of distribution in rat at 20 umol/kg, po; format: ADME, organism-based; details: in vivo
[13] = tested on: Canis familiaris; experiment: Volume of distribution in dog at 20 umol/kg, po; format: ADME, organism-based, Canis lupus familiaris; details: in vivo
[14] = organism: Rattus norvegicus; experiment: Inhibition of rat calcium channel GH3 at 10 uM

T1 sequence (P22460 whole entry): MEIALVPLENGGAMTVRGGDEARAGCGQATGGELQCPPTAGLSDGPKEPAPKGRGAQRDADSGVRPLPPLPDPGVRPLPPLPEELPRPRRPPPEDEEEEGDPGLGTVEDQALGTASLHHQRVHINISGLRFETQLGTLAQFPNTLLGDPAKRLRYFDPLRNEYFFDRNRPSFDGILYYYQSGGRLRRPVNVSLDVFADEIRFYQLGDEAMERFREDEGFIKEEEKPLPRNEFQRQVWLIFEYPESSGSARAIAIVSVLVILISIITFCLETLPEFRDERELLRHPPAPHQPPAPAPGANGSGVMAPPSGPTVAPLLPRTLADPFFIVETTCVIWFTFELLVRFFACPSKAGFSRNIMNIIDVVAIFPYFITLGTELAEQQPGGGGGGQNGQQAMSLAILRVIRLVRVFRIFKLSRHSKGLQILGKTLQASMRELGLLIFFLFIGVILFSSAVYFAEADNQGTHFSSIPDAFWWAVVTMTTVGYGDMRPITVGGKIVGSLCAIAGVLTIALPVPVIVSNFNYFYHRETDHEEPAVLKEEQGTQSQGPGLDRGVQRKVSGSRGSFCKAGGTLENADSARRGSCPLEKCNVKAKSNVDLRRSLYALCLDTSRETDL
hERG (KCNH2), sequence (Q12809 whole entry): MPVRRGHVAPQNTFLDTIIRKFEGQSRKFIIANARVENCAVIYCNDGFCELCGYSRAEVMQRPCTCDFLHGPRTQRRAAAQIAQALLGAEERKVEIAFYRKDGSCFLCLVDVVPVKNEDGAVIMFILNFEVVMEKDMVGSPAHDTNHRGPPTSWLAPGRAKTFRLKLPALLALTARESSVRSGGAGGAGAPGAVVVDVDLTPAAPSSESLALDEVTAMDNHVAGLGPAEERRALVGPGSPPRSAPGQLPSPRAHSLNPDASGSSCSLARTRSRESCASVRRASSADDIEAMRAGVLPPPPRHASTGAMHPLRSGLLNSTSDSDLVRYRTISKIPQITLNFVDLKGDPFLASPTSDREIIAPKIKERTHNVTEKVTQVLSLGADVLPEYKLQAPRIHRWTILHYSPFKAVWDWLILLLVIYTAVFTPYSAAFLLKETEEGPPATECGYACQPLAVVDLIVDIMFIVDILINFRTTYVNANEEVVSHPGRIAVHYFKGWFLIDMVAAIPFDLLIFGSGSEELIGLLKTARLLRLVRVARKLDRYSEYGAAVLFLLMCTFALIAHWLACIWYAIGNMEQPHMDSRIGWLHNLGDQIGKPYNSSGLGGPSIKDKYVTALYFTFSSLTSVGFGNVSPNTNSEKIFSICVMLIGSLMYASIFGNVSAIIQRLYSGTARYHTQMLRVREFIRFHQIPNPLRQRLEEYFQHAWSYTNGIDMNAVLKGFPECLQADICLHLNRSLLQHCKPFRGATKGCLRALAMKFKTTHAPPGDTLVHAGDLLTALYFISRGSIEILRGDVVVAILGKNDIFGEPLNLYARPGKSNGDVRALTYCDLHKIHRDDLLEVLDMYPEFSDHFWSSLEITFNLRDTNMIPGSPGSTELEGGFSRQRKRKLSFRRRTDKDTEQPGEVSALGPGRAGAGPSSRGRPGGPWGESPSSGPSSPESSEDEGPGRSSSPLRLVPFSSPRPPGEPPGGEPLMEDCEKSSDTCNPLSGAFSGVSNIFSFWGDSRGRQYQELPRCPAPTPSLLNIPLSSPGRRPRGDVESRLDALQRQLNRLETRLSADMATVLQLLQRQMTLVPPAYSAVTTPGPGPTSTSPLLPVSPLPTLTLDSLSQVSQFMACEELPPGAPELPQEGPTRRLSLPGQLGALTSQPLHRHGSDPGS
SCN5A (sodium channel protein type 5 subunit alpha), sequence (Q14524 whole entry): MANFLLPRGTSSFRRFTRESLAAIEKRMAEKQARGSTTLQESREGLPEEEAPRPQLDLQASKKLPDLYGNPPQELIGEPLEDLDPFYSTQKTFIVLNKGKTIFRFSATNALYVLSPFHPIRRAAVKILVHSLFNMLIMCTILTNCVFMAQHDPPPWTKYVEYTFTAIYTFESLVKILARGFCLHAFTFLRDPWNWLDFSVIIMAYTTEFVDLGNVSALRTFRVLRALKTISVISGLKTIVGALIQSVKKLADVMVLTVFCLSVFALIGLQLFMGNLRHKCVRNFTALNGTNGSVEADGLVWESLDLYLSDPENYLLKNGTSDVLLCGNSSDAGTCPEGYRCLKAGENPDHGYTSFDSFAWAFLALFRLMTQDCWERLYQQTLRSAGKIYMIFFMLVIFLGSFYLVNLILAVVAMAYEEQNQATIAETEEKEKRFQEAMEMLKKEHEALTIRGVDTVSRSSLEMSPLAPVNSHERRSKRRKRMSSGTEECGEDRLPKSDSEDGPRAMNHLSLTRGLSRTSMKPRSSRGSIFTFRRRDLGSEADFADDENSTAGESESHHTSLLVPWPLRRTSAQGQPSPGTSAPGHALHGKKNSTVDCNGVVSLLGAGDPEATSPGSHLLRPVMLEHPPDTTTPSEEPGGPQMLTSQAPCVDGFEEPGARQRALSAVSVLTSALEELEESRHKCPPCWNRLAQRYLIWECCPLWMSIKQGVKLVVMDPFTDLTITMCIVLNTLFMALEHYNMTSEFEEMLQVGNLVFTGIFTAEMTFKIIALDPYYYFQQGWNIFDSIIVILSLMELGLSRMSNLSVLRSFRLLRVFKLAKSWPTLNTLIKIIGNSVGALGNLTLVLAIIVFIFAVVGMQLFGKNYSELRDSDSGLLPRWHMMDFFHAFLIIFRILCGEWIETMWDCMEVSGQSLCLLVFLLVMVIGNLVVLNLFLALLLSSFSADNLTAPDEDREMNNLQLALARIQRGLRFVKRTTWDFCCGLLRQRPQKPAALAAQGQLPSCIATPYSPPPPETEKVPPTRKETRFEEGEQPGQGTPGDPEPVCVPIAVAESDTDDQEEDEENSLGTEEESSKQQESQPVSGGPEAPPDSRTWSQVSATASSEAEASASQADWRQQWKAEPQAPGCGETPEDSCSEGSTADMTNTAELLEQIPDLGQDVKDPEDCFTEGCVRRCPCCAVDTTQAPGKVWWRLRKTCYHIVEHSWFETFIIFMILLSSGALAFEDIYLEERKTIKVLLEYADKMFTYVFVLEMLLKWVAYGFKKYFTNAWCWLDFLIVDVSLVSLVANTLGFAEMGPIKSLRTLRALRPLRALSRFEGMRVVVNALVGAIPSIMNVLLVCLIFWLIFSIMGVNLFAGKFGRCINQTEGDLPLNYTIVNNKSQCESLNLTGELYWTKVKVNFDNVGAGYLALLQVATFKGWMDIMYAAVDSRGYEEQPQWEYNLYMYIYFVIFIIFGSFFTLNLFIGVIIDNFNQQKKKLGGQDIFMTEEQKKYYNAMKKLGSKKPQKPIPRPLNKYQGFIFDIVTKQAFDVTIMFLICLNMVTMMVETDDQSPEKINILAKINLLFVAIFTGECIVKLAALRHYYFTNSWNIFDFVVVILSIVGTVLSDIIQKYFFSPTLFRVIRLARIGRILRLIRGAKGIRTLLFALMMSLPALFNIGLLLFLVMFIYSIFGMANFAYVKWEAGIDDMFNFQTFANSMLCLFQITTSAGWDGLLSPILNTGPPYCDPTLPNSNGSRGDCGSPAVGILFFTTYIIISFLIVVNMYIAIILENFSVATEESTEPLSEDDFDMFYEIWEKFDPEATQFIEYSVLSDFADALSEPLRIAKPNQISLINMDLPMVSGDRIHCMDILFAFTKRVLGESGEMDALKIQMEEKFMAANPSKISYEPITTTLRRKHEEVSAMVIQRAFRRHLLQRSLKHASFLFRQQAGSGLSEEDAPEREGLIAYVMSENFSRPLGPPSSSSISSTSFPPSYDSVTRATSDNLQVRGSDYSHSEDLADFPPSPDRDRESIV

Question: Which results are given for `CCc1ccc(S(=O)(=O)N[C@@H]2c3cc(NC(=O)c4cccc(OC)c4)ccc3C[C@H]2O)cc1` (racemic)?
Answer: IC50 [1]: 0.16 µM; solubility [2]: 2.9 µg/mL (≈ 6.22 µM)

Question: Which IC50 [1] does the source give for `CCc1ccc(S(=O)(=O)NC2CCc3ccc(NC(=O)c4cccc(OC)c4)cc32)cc1` (racemic) here?
Answer: 0.15 µM

Question: And the solubility ([2]; read-out: Solubility)?
Answer: < 0.1 µg/mL

Question: Which IC50 [1] does the source give for `CCc1ccc(S(=O)(=O)N[C@@H]2c3cc(NC(=O)c4cccc(OC)c4)ccc3CC[C@H]2O)cc1` (racemic) here?
Answer: 0.44 µM

Question: For `CCc1ccc(S(=O)(=O)N[C@@H]2c3cccc(NC(=O)c4cccc(OC)c4)c3C[C@H]2O)cc1` (racemic), which inhibition [3] is on record?
Answer: 17%

Question: With `CCc1ccc(S(=O)(=O)N[C@H]2c3cc(NC(=O)c4cccc(OC)c4)ccc3C[C@@H]2O)cc1` as the compound, how does the IC50 [1] read?
Answer: 0.76 µM

Question: Which IC50 [1] does the source give for `CCc1ccc(S(=O)(=O)N[C@@H]2c3cc(NC(=O)c4cccc(OC)c4)ccc3C[C@H]2O)cc1` [listing 1 of 2 here] here?
Answer: 0.033 µM

Question: And the solubility [2]?
Answer: 1.3 µg/mL (≈ 2.79 µM)

Question: And the inhibition at 10 µM [4]?
Answer: 37%

Question: And the inhibition at 10 µM [5]?
Answer: 15%

Question: And the bioavailability [6]?
Answer: 1%

Question: And the bioavailability [7]?
Answer: 5%

Question: And the half-life [8]?
Answer: 24 min

Question: And the half-life [9]?
Answer: 90 min

Question: What about the CL/F [10] of the same compound?
Answer: 200 mL/min/kg

Question: And the CL/F [11]?
Answer: 12 mL/min/kg

Question: And the Vd [12]?
Answer: 4 L/kg

Question: And the Vd [13]?
Answer: 1.4 L/kg

Question: For `CCc1ccc(S(=O)(=O)N[C@@H]2c3cc(NC(=O)c4cccc(OC)c4)ccc3C[C@H]2O)cc1` [listing 2 of 2 here], which inhibition [14] is on record?
Answer: 27%

Question: For `CCc1ccc(S(=O)(=O)N[C@@H]2c3ccc(NC(=O)c4cccc(OC)c4)cc3C[C@H]2O)cc1` (racemic), which inhibition [3] is on record?
Answer: 24%

Question: With `CCc1ccc(S(=O)(=O)N[C@@H]2c3cc(NC(=O)c4cccc(OC)c4)ccc3C[C@@H]2O)cc1` (racemic) as the compound, how does the IC50 [1] read?
Answer: 0.3 µM

Question: Which IC50 [1] does the source give for `CCc1ccc(S(=O)(=O)N[C@@H]2c3cc(NC(=O)c4cccc(OC)c4)ccc3CCC[C@H]2O)cc1` (racemic) here?
Answer: 0.2 µM

Question: With `CCc1ccc(S(=O)(=O)N[C@@H]2c3ccccc3C[C@H]2O)cc1` (racemic) as the compound, how does the inhibition [3] read?
Answer: 3%

Question: For `CCc1ccc(S(=O)(=O)N[C@@H]2c3c(cccc3NC(=O)c3cccc(OC)c3)C[C@H]2O)cc1` (racemic), which IC50 [1] is on record?
Answer: 0.88 µM

Question: With `CCc1ccc(S(=O)(=O)N[C@@H]2c3cc(N)ccc3C[C@H]2O)cc1` (racemic) as the compound, how does the inhibition [3] read?
Answer: 2%

Question: Which IC50 [1] does the source give for `CCc1ccc(S(=O)(=O)NCc2cccc(NC(=O)c3cccc(OC)c3)c2)cc1` here?
Answer: 0.24 µM

Question: What about the solubility ([2]; read-out: Solubility) of the same compound?
Answer: 0.8 µg/mL (≈ 1.88 µM)
